Laboratory results reported in paper PMC6044864 (ACS Omega, 2017).

Tests used:
Candida albicans cells = conditions: cited from earlier work
HeLa cells = conditions: cited from earlier work
[1] = system: Trichosporon beigelii cells; conditions: cited from earlier work
human erythrocytes = conditions: cited from earlier work
bacteria = conditions: cited from earlier work
Photodegradation = format: physicochemical; conditions: photostability; 10 μmol·L^–1 in 60% ACN/H2O/0.09% TFA; laser 440 nm; 0 to 50 min
Method in brief: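 Test compound was irradiated in solution at room temperature with a pulsed 10 Hz laser at 440 nm for 50 min. UV/vis absorption spectra were recorded before irradiation and every 5 min. Absorbance maximum at 440 nm was plotted against time, and the change was taken as the difference between initial and final readings.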

Row | Substance | Growth inhibition of Candida albicans cells (Candida albicans cells) | Cell penetration and nuclear localisation (HeLa cells) | Cell penetration and nuclear localisation [1] | Hemolytic effect (human erythrocytes) | Growth inhibition of bacteria (bacteria) | Difference of absorbance at 440 nm in 50 min of exposure to light (Photodegradation)
1 | TAT peptide (47-58): carboxyl-free analogue of TAT(47-57)-NH2 | inhibit the growth | penetrate, and localize in the nucleus | penetrate, and localize in the nucleus | without hemolytic effect | inhibit the growth | 
2 | 5(6)-carboxyfluorescein [FAM] |  |  |  |  |  | 0.022
